Converted amounts (≈) assume the structure as drawn. Values belong to the compound of their own block, whether it stands above or below them.
How the values were obtained:
[1] = Solubility of the compound in alphaMEM containing 5% FCS and 1% DMSO by HPLC analysis; type: physicochemical
How it was run: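 Saturated drug solutions were incubated at 37 °C in αMEM with 5% FCS and 1% DMSO. Dissolved drug was quantified by HPLC.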

HCT-116 [2] = test: Cytotoxicity against human HCT116 cells incubated for 4 hrs under anaerobic condition measured after 5 days by sulforhodamine B assay; type: functional, cell-based
How it was run: (§1)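 STR-authenticated, mycoplasma-free HCT116 cells in αMEM + 5% FCS were seeded at 700 cells/well and allowed 2 h to attach. Drug was added from DMSO stocks (<1% DMSO) in serial 3-fold dilutions for 4 h, oxic or anoxic (Pd-catalyst anaerobic chamber, medium pre-equilibrated ≥3 days). After washing, cells regrew for 5 days before SRB staining and IC50 determination.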

HCT-116 [3] = test: Hypoxic cytotoxicity ratio of IC50 for human HCT116 cells under oxic condition to IC50 for human HCT116 cells under anoxic condition
How it was run: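 HCT116 cells, 700 per well and attached 2 h, got a 4 h exposure to 3-fold serial dilutions (<1% DMSO) under air or in a Pd-catalyst anaerobic chamber with pre-equilibrated medium. Cells were washed, regrown 5 days, and stained with sulforhodamine B to give IC50. HCR = oxic IC50 / anoxic IC50.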

HCT-116 [4] = test: (§2) Hypoxia radiosensitization activity in human HCT116 cells assessed as survival ratio by measuring ratio of cell survival with 15 Gy radiation in absence to presence of compound at anoxic IC50 preincubated for 1 hr followed by 15 Gy irradiation measured after 10 days by methylene blue staining-based cell counting method; type: functional
How it was run: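 Anoxic HCT116 cells were seeded at 10^5/well and treated at the anoxic IC50 concentration for 1 h at room temperature. They were irradiated with 15 Gy (60Co, ~2 Gy/min) in a sealed steel box, then plated clonogenically. Colonies of >50 cells were counted […]. SR15 = survival with radiation / survival with drug + radiation.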

HCT-116 [5] = test: (§3) Hypoxia radiosensitization activity in human HCT116 cells assessed as sensitizer enhancement ratio by measuring ratio of radiation dose for 1% survival in absence to presence of compound at 0.81 mM preincubated for 1 hr followed by irradiation measured after 10 days by methylene blue staining-based cell counting method; type: functional
HCT-116 [6] = test: as §3, with “method relative to misonidazole” for “method”; type: functional
HCT-116 [7] = test: as §2, with “with” for “with 15 Gy”, “0.81 mM” for “anoxic IC50”, “6 to 29” for “15”; type: functional
HCT-116 [8] = test: as §2, with “with” for “with 15 Gy”, “0.81 mM” for “anoxic IC50”, “6 to 29” for “15”, “method relative to misonidazole” for “method”; type: functional
HCT-116 [9] = test: Cytotoxicity against human HCT116 cells incubated for 4 hrs under aerobic condition measured after 5 days by sulforhodamine B assay; type: cell-based; how it was run: as §1
[10] = Electrophilicity of the compound in pH 7 phosphate buffer assessed as one-electron reduction potential
How it was run: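 The one-electron reduction potential was set by pulse radiolysis equilibria at pH 7.0 (2.5 mM phosphate), established within 20 µs against benzylviologen, methylviologen or triquat. ΔE came from equilibrium constants via the Nernst equation, at three concentration ratios and 22 ± 2 °C.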

HCT-116 [11] = test: Cytotoxicity against human HCT116 cells at anoxic IC50 incubated for 1 hr at 21 degC by clonogenic survival assay; settings: hct-116, 1 h
HCT-116 [12] = test: as §3, with “0.82” for “0.81”, “method relative to misonidazole” for “method”; type: functional
HCT-116 [13] = test: as §3, with “0.82” for “0.81”; type: functional
HCT-116 [14] = test: as §2, with “with” for “with 15 Gy”, “0.82 mM” for “anoxic IC50”, “6 to 29” for “15”; type: functional
HCT-116 [15] = test: as §2, with “with” for “with 15 Gy”, “0.82 mM” for “anoxic IC50”, “6 to 29” for “15”, “method relative to misonidazole” for “method”; type: functional
HCT-116 [16] = test: as §2, with “with” for “with 15 Gy”, “1.34 mM” for “anoxic IC50”, “6 to 29” for “15”; type: functional
HCT-116 [17] = test: as §2, with “with” for “with 15 Gy”, “1.34 mM” for “anoxic IC50”, “6 to 29” for “15”, “method relative to misonidazole” for “method”; type: functional
HCT-116 [18] = test: as §2, with “with” for “with 15 Gy”, “0.52 mM” for “anoxic IC50”, “6 to 29” for “15”; type: functional
HCT-116 [19] = test: as §2, with “with” for “with 15 Gy”, “0.52 mM” for “anoxic IC50”, “6 to 29” for “15”, “method relative to misonidazole” for “method”; type: functional
HCT-116 [20] = test: as §3, with “5” for “0.81”; type: functional
HCT-116 [21] = test: as §3, with “5” for “0.81”, “method relative to misonidazole” for “method”; type: functional
HCT-116 [22] = test: as §2, with “with” for “with 15 Gy”, “5 mM” for “anoxic IC50”, “6 to 29” for “15”; type: functional
HCT-116 [23] = test: as §2, with “with” for “with 15 Gy”, “5 mM” for “anoxic IC50”, “6 to 29” for “15”, “method relative to misonidazole” for “method”; type: functional

Compound: Cc1ncc([N+](=O)[O-])n1CCS(=O)(=O)NCCN1CCCCC1
Ratio (HCT-116 [16]): 24 | fold change (FC) (HCT-116 [17]): 2.36 | Activity (HCT-116 [11]): Non-Toxic

Compound: COCCNS(=O)(=O)Cn1cnc([N+](=O)[O-])c1
Ratio (HCT-116 [18]): 1.3 | fold change (FC) (HCT-116 [19]): 0.44 | Activity (HCT-116 [11]): Non-Toxic

Now from value to compound, other results behind:

solubility [1]: 75.3 mM (≈ 19.9 mg/mL)
Compound: O=[N+]([O-])c1nccn1CCS(=O)(=O)NCCO
IC50 (HCT-116 [2]): 800 µM | Ratio IC50 (HCT-116 [3]): 8 | Ratio (HCT-116 [4]): 12 | Ratio (HCT-116 [5]): 1.27 | fold change (FC) (HCT-116 [6]): 0.92 | Ratio (HCT-116 [7]): 4.2 | fold change (FC) (HCT-116 [8]): 0.54 | IC50 (HCT-116 [9]): 380 to 4800 µM | Activity [10]: -391 mV | Activity (HCT-116 [11]): Non-Toxic

solubility [1]: 46.8 mM (≈ 14.3 mg/mL)
Compound: Cc1ncc([N+](=O)[O-])n1CCS(=O)(=O)NCCN(C)C
fold change (FC) (HCT-116 [12]): 1.06 | IC50 (HCT-116 [2]): 800 µM | Ratio IC50 (HCT-116 [3]): 6 | Ratio (HCT-116 [4]): 11 | Ratio (HCT-116 [13]): 1.57 | Ratio (HCT-116 [14]): 14.9 | fold change (FC) (HCT-116 [15]): 1.51 | Activity (HCT-116 [11]): Non-Toxic

solubility [1]: 69.3 mM (≈ 18.3 mg/mL)
Compound: O=[N+]([O-])c1cncn1CCS(=O)(=O)NCCO
IC50 (HCT-116 [2]): 5300 µM | Ratio IC50 (HCT-116 [3]): 2 | Ratio (HCT-116 [4]): 282 | Ratio (HCT-116 [20]): 1.81 | fold change (FC) (HCT-116 [21]): 1.23 | Ratio (HCT-116 [22]): 163 | fold change (FC) (HCT-116 [23]): 12.1 | Activity (HCT-116 [11]): Non-Toxic

— ChEMBL document CHEMBL4033777, “Next-Generation Hypoxic Cell Radiosensitizers: Nitroimidazole Alkylsulfonamides” (J Med Chem, 2018)
